Experimental data taken from ChEMBL document CHEMBL1140412, “F-18 stilbenes as PET imaging agents for detecting beta-amyloid plaques in the brain” (J Med Chem, 2005).

How the values were obtained:
[1] = Biodistribution in ICR mouse kidney 2 hr after iv injection of [18F]-compound in 0.1% bovine serum albumin solution, n = 3; assay type: ADME, organism-based; conditions: in vivo
In short: (§1)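 Male ICR mice (22-25 g) under isoflurane anesthesia received 0.15 mL of 0.1% BSA solution containing 5-10 μCi [¹⁸F]tracer by tail-vein injection; n = 3 per time point. Killed by cervical dislocation, organs removed, weighed and gamma-counted. %dose/g derived from sample counts vs. diluted initial dose; blood total activity assumed as 7% of body weight. Mean ± SD.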

[2] = Biodistribution in ICR mouse skin 1 hr after iv injection of [18F]-compound in 0.1% bovine serum albumin solution, n = 3; assay type: ADME, organism-based, Zone of skin; conditions: in vivo; in short: as §1
[3] = Biodistribution in ICR mouse lung 2 min. after iv injection of [18F]-compound in 0.1% bovine serum albumin solution, n = 3; assay type: ADME, organism-based; conditions: in vivo; in short: as §1
[4] = Biodistribution in ICR mouse muscle 2 hr after iv injection of [18F]-compound in 0.1% bovine serum albumin solution, n = 3; assay type: ADME, organism-based, Muscle tissue; conditions: in vivo; in short: as §1
[5] = Biodistribution in ICR mouse heart 2 min. after iv injection of [18F]-compound in 0.1% bovine serum albumin solution, n = 3; assay type: ADME, organism-based; conditions: in vivo; in short: as §1
[6] = Biodistribution in ICR mouse liver 1 hr after iv injection of [18F]-compound in 0.1% bovine serum albumin solution, n = 3; assay type: ADME, organism-based; conditions: in vivo; in short: as §1
[7] = Biodistribution in ICR mouse blood 1 hr after iv injection of [18F]-compound in 0.1% bovine serum albumin solution, n = 3; assay type: ADME, organism-based; conditions: in vivo; in short: as §1
[8] = Biodistribution in ICR mouse heart 2 hr after iv injection of [18F]-compound in 0.1% bovine serum albumin solution, n = 3; assay type: ADME, organism-based; conditions: in vivo; in short: as §1
[9] = Biodistribution in ICR mouse skin 2 hr after iv injection of [18F]-compound in 0.1% bovine serum albumin solution, n = 3; assay type: ADME, organism-based, Zone of skin; conditions: in vivo; in short: as §1
[10] = Biodistribution in ICR mouse bone 2 hr after iv injection of [18F]-compound in 0.1% bovine serum albumin solution, n = 3; assay type: ADME, organism-based, Bone element; conditions: in vivo; in short: as §1
[11] = Biodistribution in ICR mouse spleen 2 min. after iv injection of [18F]-compound in 0.1% bovine serum albumin solution, n = 3; assay type: ADME, organism-based; conditions: in vivo; in short: as §1
[12] = Biodistribution in ICR mouse kidney 1 hr after iv injection of [18F]-compound in 0.1% bovine serum albumin solution, n = 3; assay type: ADME, organism-based; conditions: in vivo; in short: as §1
[13] = Biodistribution in ICR mouse muscle 30 min. after iv injection of [18F]-compound in 0.1% bovine serum albumin solution, n = 3; assay type: ADME, organism-based, Muscle tissue; conditions: in vivo, 0.5 h; in short: as §1
[14] = Biodistribution in ICR mouse heart 30 min. after iv injection of [18F]-compound in 0.1% bovine serum albumin solution, n = 3; assay type: ADME, organism-based; conditions: in vivo, 0.5 h; in short: as §1
[15] = Biodistribution in ICR mouse liver 2 hr after iv injection of [18F]-compound in 0.1% bovine serum albumin solution, n = 3; assay type: ADME, organism-based; conditions: in vivo; in short: as §1
[16] = Biodistribution in ICR mouse lung 1 hr after iv injection of [18F]-compound in 0.1% bovine serum albumin solution, n = 3; assay type: ADME, organism-based; conditions: in vivo; in short: as §1
[17] = Biodistribution in ICR mouse muscle 2 min. after iv injection of [18F]-compound in 0.1% bovine serum albumin solution, n = 3; assay type: ADME, organism-based, Muscle tissue; conditions: in vivo; in short: as §1
[18] = Biodistribution in ICR mouse spleen 2 hr after iv injection of [18F]-compound in 0.1% bovine serum albumin solution, n = 3; assay type: ADME, organism-based; conditions: in vivo; in short: as §1
[19] = Biodistribution in ICR mouse bone 30 min. after iv injection of [18F]-compound in 0.1% bovine serum albumin solution, n = 3; assay type: ADME, organism-based, Bone element; conditions: in vivo, 0.5 h; in short: as §1
[20] = Biodistribution in ICR mouse brain 2 min. after iv injection of [18F]-compound in 0.1% bovine serum albumin solution, n = 3; assay type: ADME, organism-based; conditions: in vivo; in short: as §1
[21] = Biodistribution in ICR mouse kidney 2 min. after iv injection of [18F]-compound in 0.1% bovine serum albumin solution, n = 3; assay type: ADME, organism-based; conditions: in vivo; in short: as §1
[22] = Biodistribution in ICR mouse skin 30 min. after iv injection of [18F]-compound in 0.1% bovine serum albumin solution, n = 3; assay type: ADME, organism-based, Zone of skin; conditions: in vivo, 0.5 h; in short: as §1
[23] = Biodistribution in ICR mouse spleen 30 min. after iv injection of [18F]-compound in 0.1% bovine serum albumin solution, n = 3; assay type: ADME, organism-based; conditions: in vivo, 0.5 h; in short: as §1
[24] = Biodistribution in ICR mouse liver 2 min. after iv injection of [18F]-compound in 0.1% bovine serum albumin solution, n = 3; assay type: ADME, organism-based; conditions: in vivo; in short: as §1
[25] = Biodistribution in ICR mouse kidney 30 min. after iv injection of [18F]-compound in 0.1% bovine serum albumin solution, n = 3; assay type: ADME, organism-based; conditions: in vivo, 0.5 h; in short: as §1
[26] = Biodistribution in ICR mouse lung 2 hr after iv injection of [18F]-compound in 0.1% bovine serum albumin solution, n = 3; assay type: ADME, organism-based; conditions: in vivo; in short: as §1
[27] = Biodistribution in ICR mouse heart 1 hr after iv injection of [18F]-compound in 0.1% bovine serum albumin solution, n = 3; assay type: ADME, organism-based; conditions: in vivo; in short: as §1
[28] = Biodistribution in ICR mouse liver 30 min. after iv injection of [18F]-compound in 0.1% bovine serum albumin solution, n = 3; assay type: ADME, organism-based; conditions: in vivo, 0.5 h; in short: as §1
[29] = Biodistribution in ICR mouse bone 1 hr after iv injection of [18F]-compound in 0.1% bovine serum albumin solution, n = 3; assay type: ADME, organism-based, Bone element; conditions: in vivo; in short: as §1
[30] = Biodistribution in ICR mouse muscle 1 hr after iv injection of [18F]-compound in 0.1% bovine serum albumin solution, n = 3; assay type: ADME, organism-based, Muscle tissue; conditions: in vivo; in short: as §1
[31] = Biodistribution in ICR mouse bone 2 min. after iv injection of [18F]-compound in 0.1% bovine serum albumin solution, n = 3; assay type: ADME, organism-based, Bone element; conditions: in vivo; in short: as §1
[32] = Biodistribution in ICR mouse spleen 1 hr after iv injection of [18F]-compound in 0.1% bovine serum albumin solution, n = 3; assay type: ADME, organism-based; conditions: in vivo; in short: as §1
[33] = molecular target: Amyloid-beta precursor protein (Homo sapiens, UniProt P05067); assay: Inhibition constant for I-125-IMPY binding to amyloid plaques in Alzheimers disease brain homogenates; assay type: tissue-based
Sequence of Amyloid-beta precursor protein (P05067 whole entry): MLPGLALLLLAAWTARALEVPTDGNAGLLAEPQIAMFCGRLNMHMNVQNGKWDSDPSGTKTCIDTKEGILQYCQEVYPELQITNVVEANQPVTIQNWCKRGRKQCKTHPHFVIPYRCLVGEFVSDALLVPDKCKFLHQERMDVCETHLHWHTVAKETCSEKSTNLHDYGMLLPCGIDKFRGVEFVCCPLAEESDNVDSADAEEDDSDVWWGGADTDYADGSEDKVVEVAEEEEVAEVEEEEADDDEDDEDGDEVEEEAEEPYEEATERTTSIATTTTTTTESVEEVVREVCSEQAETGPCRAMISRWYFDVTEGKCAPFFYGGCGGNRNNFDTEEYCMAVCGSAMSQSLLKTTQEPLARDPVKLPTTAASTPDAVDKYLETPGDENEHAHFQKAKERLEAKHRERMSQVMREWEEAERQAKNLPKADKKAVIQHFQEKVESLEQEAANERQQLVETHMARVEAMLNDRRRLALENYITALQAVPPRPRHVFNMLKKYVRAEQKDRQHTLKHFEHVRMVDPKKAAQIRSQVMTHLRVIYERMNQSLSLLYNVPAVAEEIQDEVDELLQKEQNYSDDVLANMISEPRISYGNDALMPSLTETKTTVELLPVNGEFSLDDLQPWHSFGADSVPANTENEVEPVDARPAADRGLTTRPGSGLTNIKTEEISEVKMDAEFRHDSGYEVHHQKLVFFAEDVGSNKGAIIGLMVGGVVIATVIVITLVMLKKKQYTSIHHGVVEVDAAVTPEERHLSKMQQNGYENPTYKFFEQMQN
In short: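 Competition binding in pooled postmortem AD cortical homogenates (dissected gray/white matter, ~100 mg wet tissue/ml PBS pH 7.4; 20-50 μg per tube). [¹²⁵I]IMPY at 0.04-0.06 nM; inhibitors 10^-5-10^-10 M in PBS with 0.1% BSA. Nonspecific binding with 600 nM IMPY. Incubated 2 hr at 37°C, GF/B filtration, PBS washes, gamma counting. Ki from nonlinear regression.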

[34] = Biodistribution in ICR mouse blood 2 hr after iv injection of [18F]-compound in 0.1% bovine serum albumin solution, n = 3; assay type: ADME, organism-based; conditions: in vivo; in short: as §1
[35] = Biodistribution in ICR mouse brain 2 hr after iv injection of [18F]-compound in 0.1% bovine serum albumin solution, n = 3; assay type: ADME, organism-based; conditions: in vivo; in short: as §1
[36] = Biodistribution in ICR mouse blood 30 min. after iv injection of [18F]-compound in 0.1% bovine serum albumin solution, n = 3; assay type: ADME, organism-based; conditions: in vivo, 0.5 h; in short: as §1
[37] = Biodistribution in ICR mouse brain 1 hr after iv injection of [18F]-compound in 0.1% bovine serum albumin solution, n = 3; assay type: ADME, organism-based; conditions: in vivo; in short: as §1
[38] = Biodistribution in ICR mouse blood 2 min. after iv injection of [18F]-compound in 0.1% bovine serum albumin solution, n = 3; assay type: ADME, organism-based; conditions: in vivo; in short: as §1
[39] = Biodistribution in ICR mouse lung 30 min. after iv injection of [18F]-compound in 0.1% bovine serum albumin solution, n = 3; assay type: ADME, organism-based; conditions: in vivo, 0.5 h; in short: as §1
[40] = Biodistribution in ICR mouse skin 2 min. after iv injection of [18F]-compound in 0.1% bovine serum albumin solution, n = 3; assay type: ADME, organism-based, Zone of skin; conditions: in vivo; in short: as §1
[41] = Biodistribution in ICR mouse brain 30 min. after iv injection of [18F]-compound in 0.1% bovine serum albumin solution, n = 3; assay type: ADME, organism-based; conditions: in vivo, 0.5 h; in short: as §1

SMILES: CN(C)c1ccc(/C=C/c2ccc(OCC(CO)C[18F])cc2)cc1 (stereo not given)
- Biodistribution [1]: 2.19 %Dose/g
- Biodistribution [2]: 1.65 %Dose/g
- Biodistribution [3]: 93.4 %Dose/g
- Biodistribution [4]: 0.66 %Dose/g
- Biodistribution [5]: 10.43 %Dose/g
- Biodistribution [6]: 13.46 %Dose/g
- Biodistribution [7]: 1.51 %Dose/g
- Biodistribution [8]: 0.91 %Dose/g
- Biodistribution [9]: 1 %Dose/g
- Biodistribution [10]: 8.63 %Dose/g
- Biodistribution [11]: 4.43 %Dose/g
- Biodistribution [12]: 2.97 %Dose/g
- Biodistribution [13]: 1.53 %Dose/g
- Biodistribution [14]: 2.76 %Dose/g
- Biodistribution [15]: 9.51 %Dose/g
- Biodistribution [16]: 5 %Dose/g
- Biodistribution [17]: 0.84 %Dose/g
- Biodistribution [18]: 0.99 %Dose/g
- Biodistribution [19]: 2.06 %Dose/g
- Biodistribution [20]: 5.55 %Dose/g
- Biodistribution [21]: 13.32 %Dose/g
- Biodistribution [22]: 1.69 %Dose/g
- Biodistribution [23]: 2.45 %Dose/g
- Biodistribution [24]: 14.13 %Dose/g
- Biodistribution [25]: 4.64 %Dose/g
- Biodistribution [26]: 3.74 %Dose/g
- Biodistribution [27]: 1.45 %Dose/g
- Biodistribution [28]: 14.65 %Dose/g
- Biodistribution [29]: 6.5 %Dose/g
- Biodistribution [30]: 1.22 %Dose/g
- Biodistribution [31]: 1.57 %Dose/g
- Biodistribution [32]: 1.24 %Dose/g
- Ki [33]: 15 nM
- Biodistribution [34]: 1.18 %Dose/g
- Biodistribution [35]: 1.37 %Dose/g
- Biodistribution [36]: 1.65 %Dose/g
- Biodistribution [37]: 2.97 %Dose/g
- Biodistribution [38]: 1.79 %Dose/g
- Biodistribution [39]: 12.93 %Dose/g
- Biodistribution [40]: 0.67 %Dose/g
- Biodistribution [41]: 5.21 %Dose/g

SMILES: Nc1ccc(/C=C/c2ccc(O)cc2)cc1
- Ki [33]: 95 nM

SMILES: Cc1ccc(S(=O)(=O)OCC(CO)COc2ccc(/C=C/c3ccc(N(C)C)cc3)cc2)cc1 (stereo not given)
- Ki [33]: 150 nM

SMILES: CN(C)c1ccc(/C=C/c2ccc(OCC(CO)Cc3ccc(Br)cc3)cc2)cc1 (stereo not given)
- Ki [33]: 80 nM

SMILES: CN(C)c1ccc(/C=C/c2ccc(OCC(CO)CO)cc2)cc1
- Ki [33]: 38 nM
